Laboratory results as given in ChEMBL document CHEMBL5034016 (J Med Chem, 2021).

Columns and labels:
[1] = Selectivity index, ratio of CC50 for human RD cells to EC50 for antiviral activity against Enterovirus A71 infected in human RD cells; format: toxicity, cell-based; conditions: read-out: Ratio CC50/EC50
[2] = Inhibition of mouse mAb clone 9305 binding to HIV1 gp120 expressed in human MT4 cells by flow cytometry analysis; format: cell-based, Human immunodeficiency virus 1
[3] = tested on: Human immunodeficiency virus 1; assay: Inhibition of HIV-1 gp120 interaction with human CD4 assessed as inhibition of viral entry at 156 to […] by SPR analysis; conditions: dose lower […], dose upper […]
[4] = Inhibition of mouse mAb clone 9284 binding to HIV1 gp120 expressed in human MT4 cells by flow cytometry analysis; format: cell-based, Human immunodeficiency virus 1
[5] = Inhibition of human mAb clone 447-52D binding to HIV1 gp120 expressed in human MT4 cells by flow cytometry analysis; format: cell-based, Human immunodeficiency virus 1
[6] = Inhibition of human mAb clone 2G12 binding to HIV1 gp120 expressed in human MT4 cells by flow cytometry analysis; format: cell-based, Human immunodeficiency virus 1
[7] = tested on: Enterovirus; assay: Antiviral activity against Enterovirus A71 harbouring VP1 S184T mutant infected in human RD cells assessed as reduction in virus induced cytopathic effect incubated for 3 days by MTS/PMS assay; format: functional, organism-based
[8] = tested on: Enterovirus A71; assay: Antiviral activity against Enterovirus A71 BrCr infected in human RD cells assessed as reduction in virus-induced cytopathic effect incubated for 3 days by MTS/PMS assay; format: functional, organism-based; conditions: Enterovirus A, 72 h
[9] = tested on: Enterovirus; assay: Antiviral activity against Enterovirus A71 harbouring VP1 S184T/P246S double mutant infected in human RD cells assessed as reduction in virus induced cytopathic effect incubated for 3 days by MTS/PMS assay; format: functional, organism-based
[10] = Cytotoxicity against human RD cells assessed as reduction in cell viability measured after 3 days by MTS/PMS assay; format: cell-based; conditions: time 3 day
Method in brief: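 Uninfected RD cells were treated with serial compound dilutions in the same 3-day setup as the antiviral assay. […] Multiple dose–response curves (>2) from >1 independent experiments.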

[11] = tested on: Enterovirus; assay: Antiviral activity against Enterovirus A71 harbouring VP1 P246S mutant infected in human RD cells assessed as reduction in virus induced cytopathic effect incubated for 3 days by MTS/PMS assay; format: functional, organism-based
[12] = tested on: Human immunodeficiency virus 1; assay: Anti-HIV activity against HIV-1 NL4.3 infected in human MT4 cells assessed as reduction in virus-indued cytopathic effect preincubated with cells for 30 mins followed by viral infection and measured after 5 days by MTS assay; format: functional, organism-based; conditions: Human immunodeficiency virus 1, NL4.3, MT4
Method in brief: (§1)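 MT-4 cells (1×10^6 cells/mL) were preincubated with compound for 30 min at 37 °C, then infected with cell-line-adapted NL4.3 or ROD dosed by TCID50 of the stock. After 5 days, CPE was scored microscopically and EC50 calculated from MTS/PES reduction (A490). Mean ± SD of at least three independent experiments.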

[13] = Cytotoxicity against human MT4 cells assessed as reduction in cell viability measured after 5 days by MTS/PES assay; format: cell-based; conditions: time 5 day
Method in brief: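 Uninfected MT-4 cells were exposed to compound for 5 days. Viability was read by MTS/PES (A490, formazan proportional to living cells). […] Mean ± SD of at least three independent experiments.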

[14] = tested on: Human immunodeficiency virus 2; assay: Anti-HIV activity against HIV-2 ROD infected in human MT4 cells assessed as reduction in virus-indued cytopathic effect preincubated with cells for 30 mins followed by viral infection and measured after 5 days by MTS assay; format: functional, organism-based; conditions: Human immunodeficiency virus 2, ROD; method in brief: as §1

O=C(CCOCC(COCCC(=O)NC(Cc1c[nH]c2c(-c3cccc(C(=O)O)c3)cccc12)C(=O)O)(COCCC(=O)NC(Cc1c[nH]c2c(-c3cccc(C(=O)O)c3)cccc12)C(=O)O)COCCC(=O)NC(Cc1c[nH]c2c(-c3cccc(C(=O)O)c3)cccc12)C(=O)O)NC(Cc1c[nH]c2c(-c3cccc(C(=O)O)c3)cccc12)C(=O)O (stereo not given)
selectivity ratio [1]: 20

O=C(CCOCC(COCCC(=O)NC(Cc1c(-c2cc(C(=O)O)cc(C(=O)O)c2)[nH]c2ccccc12)C(=O)O)(COCCC(=O)NC(Cc1c(-c2cc(C(=O)O)cc(C(=O)O)c2)[nH]c2ccccc12)C(=O)O)COCCC(=O)NC(Cc1c(-c2cc(C(=O)O)cc(C(=O)O)c2)[nH]c2ccccc12)C(=O)O)NC(Cc1c(-c2cc(C(=O)O)cc(C(=O)O)c2)[nH]c2ccccc12)C(=O)O (stereo not given)
IC50 [2]: > 100 µM
inhibition [3]: 50%
IC50 [4]: > 100 µM
IC50 [5]: > 100 µM
IC50 [6]: > 100 µM

O=C(CCOCC(COCCC(=O)NC(Cc1c[nH]c2c(-c3ccc(C(=O)O)cc3)cccc12)C(=O)O)(COCCC(=O)NC(Cc1c[nH]c2c(-c3ccc(C(=O)O)cc3)cccc12)C(=O)O)COCCC(=O)NC(Cc1c[nH]c2c(-c3ccc(C(=O)O)cc3)cccc12)C(=O)O)NC(Cc1c[nH]c2c(-c3ccc(C(=O)O)cc3)cccc12)C(=O)O (stereo not given)
selectivity ratio [1]: 60

O=C(CCC(CCC(=O)NC(Cc1c[nH]c2c(-c3cccc(C(=O)O)c3)cccc12)C(=O)O)(CCC(=O)NC(Cc1c[nH]c2c(-c3cccc(C(=O)O)c3)cccc12)C(=O)O)[N+](=O)[O-])NC(Cc1c[nH]c2c(-c3cccc(C(=O)O)c3)cccc12)C(=O)O (stereo not given)
selectivity ratio [1]: 1

O=C(CCC(CCC(=O)N[C@H](Cc1c[nH]c2ccccc12)C(=O)O)(CCC(=O)N[C@H](Cc1c[nH]c2ccccc12)C(=O)O)NC(=O)CCOCC(COCCC(=O)NC(CCC(=O)N[C@H](Cc1c[nH]c2ccccc12)C(=O)O)(CCC(=O)N[C@H](Cc1c[nH]c2ccccc12)C(=O)O)CCC(=O)N[C@H](Cc1c[nH]c2ccccc12)C(=O)O)(COCCC(=O)NC(CCC(=O)N[C@H](Cc1c[nH]c2ccccc12)C(=O)O)(CCC(=O)N[C@H](Cc1c[nH]c2ccccc12)C(=O)O)CCC(=O)N[C@H](Cc1c[nH]c2ccccc12)C(=O)O)COCCC(=O)NC(CCC(=O)N[C@H](Cc1c[nH]c2ccccc12)C(=O)O)(CCC(=O)N[C@H](Cc1c[nH]c2ccccc12)C(=O)O)CCC(=O)N[C@H](Cc1c[nH]c2ccccc12)C(=O)O)N[C@H](Cc1c[nH]c2ccccc12)C(=O)O
EC50 [7]: 2 µM
EC50 [8]: 0.3 µM
EC50 [9]: 8.9 µM
CC50 at 72 h [10]: 24.9 µM
EC50 [11]: 4.7 µM

O=C(CCOCC(COCCC(=O)NC(Cc1c[nH]c2c(-c3cc(C(=O)O)cc(C(=O)O)c3)cccc12)C(=O)O)(COCCC(=O)NC(Cc1c[nH]c2c(-c3cc(C(=O)O)cc(C(=O)O)c3)cccc12)C(=O)O)COCCC(=O)NC(Cc1c[nH]c2c(-c3cc(C(=O)O)cc(C(=O)O)c3)cccc12)C(=O)O)NC(Cc1c[nH]c2c(-c3cc(C(=O)O)cc(C(=O)O)c3)cccc12)C(=O)O (stereo not given)
selectivity ratio [1]: 157

O=C(CCC(CCC(=O)NC(Cc1c[nH]c2c(-c3ccc(C(=O)O)cc3)cccc12)C(=O)O)(CCC(=O)NC(Cc1c[nH]c2c(-c3ccc(C(=O)O)cc3)cccc12)C(=O)O)[N+](=O)[O-])NC(Cc1c[nH]c2c(-c3ccc(C(=O)O)cc3)cccc12)C(=O)O (stereo not given)
EC50 [8]: 61.6 µM
EC50 [12]: 12 µM
selectivity ratio [1]: 1
CC50 at 120 h [13]: > 100 µM
EC50 [14]: 49.7 µM
CC50 at 72 h [10]: > 61 µM
